According to ChEMBL document CHEMBL3124924, “Bifunctional ethyl 2-amino-4-methylthiazole-5-carboxylate derivatives: synthesis and in vitro biological evaluation as antimicrobial and anticancer agents” (2014):
Converted amounts (≈) assume the structure as drawn. The source made the active and inactive calls. The calls are words filed in the database; no cut-off is given here.

Legend:
Staphylococcus aureus [1] = test: Antibacterial activity against Staphylococcus aureus ATCC 6538 assessed as growth inhibition at 1 mg/mL after 24 hrs by agar-cup diffusion method; type: functional; conditions: ATCC 6538, 24 h, read-out: DIZ
How it was run: (§1)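 Agar-cup diffusion: 1 mL of 6 h broth culture seeded per 100 mL molten sterile agar at 45 °C and poured into plates. 8 mm cups cut, each filled with 0.1 mL of 1 mg/mL test solution. Incubated 37 °C for 24 h, 48 h for C. albicans. DMSO control per organism. Inhibition zone diameter in mm, mean of three measurements.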

Escherichia coli [2] = test: Antibacterial activity against Escherichia coli ATCC 25922 assessed as growth inhibition after 48 hrs by two-fold serial dilution assay; type: functional
How it was run: (§2)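 Twofold serial broth dilution run on compounds giving inhibition zones of 13 mm or more. Organisms pre-grown in suitable broth at 37 °C, 24 h for bacteria and 48 h for fungi. Dilution series 200, 100, 50, 25, 12.5, 6.25. Each 5 mL tube inoculated with 0.1 mL and incubated 37 °C for 48 h. Tubes scored for presence or absence of growth.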

Bacillus spizizenii [3] = test: Bactericidal activity against Bacillus subtilis ATCC 6633 after 18 hrs; type: functional; conditions: ATCC 6633, 18 h
How it was run: (§3)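 Continuation of the broth-dilution MIC test. A loopful from each tube without visible growth spread on a quarter of a Mueller-Hinton agar plate and incubated 18 h. Lowest concentration giving no growth on subculture taken as the MBC.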

Candida albicans [4] = test: Antifungal activity against Candida albicans ATCC 10231 assessed as growth inhibition at 1 mg/mL after 48 hrs by agar-cup diffusion method; type: functional; conditions: ATCC 10231, 48 h, read-out: DIZ; how it was run: as §1
Staphylococcus aureus [5] = test: Bactericidal activity against Staphylococcus aureus ATCC 6538 after 18 hrs; type: functional; conditions: ATCC 6538, 18 h; how it was run: as §3
Pseudomonas aeruginosa [6] = test: Antibacterial activity against Pseudomonas aeruginosa ATCC 27853 assessed as growth inhibition at 1 mg/mL after 24 hrs by agar-cup diffusion method; type: functional; conditions: ATCC 27853, 24 h, read-out: DIZ; how it was run: as §1
Aspergillus niger = test: Antifungal activity against Aspergillus niger assessed as growth inhibition at 1 mg/mL after 24 hrs by agar-cup diffusion method; type: functional, organism-based; how it was run: as §1
Staphylococcus aureus [7] = test: Antibacterial activity against Staphylococcus aureus ATCC 6538 assessed as growth inhibition after 48 hrs by two-fold serial dilution assay; type: functional; how it was run: as §2
Bacillus spizizenii [8] = test: Antibacterial activity against Bacillus subtilis ATCC 6633 assessed as growth inhibition after 48 hrs by two-fold serial dilution assay; type: functional; how it was run: as §2
Bacillus spizizenii [9] = test: Antibacterial activity against Bacillus subtilis ATCC 6633 assessed as growth inhibition at 1 mg/mL after 24 hrs by agar-cup diffusion method; type: functional; conditions: ATCC 6633, 24 h, read-out: DIZ; how it was run: as §1
Escherichia coli [10] = test: Bactericidal activity against Escherichia coli ATCC 25922 after 18 hrs; type: functional; conditions: ATCC 25922, 18 h; how it was run: as §3
Escherichia coli [11] = test: Antibacterial activity against Escherichia coli ATCC 25922 assessed as growth inhibition at 1 mg/mL after 24 hrs by agar-cup diffusion method; type: functional; conditions: ATCC 25922, 24 h, read-out: DIZ; how it was run: as §1
Pseudomonas aeruginosa [12] = test: Antibacterial activity against Pseudomonas aeruginosa ATCC 27853 assessed as growth inhibition after 48 hrs by two-fold serial dilution assay; type: functional; how it was run: as §2
Pseudomonas aeruginosa [13] = test: Bactericidal activity against Pseudomonas aeruginosa ATCC 27853 after 18 hrs; type: functional; conditions: ATCC 27853, 18 h; how it was run: as §3
Candida albicans [14] = test: Antifungal activity against Candida albicans ATCC 10231 assessed as growth inhibition after 48 hrs by two-fold serial dilution assay; type: functional; conditions: ATCC 10231, 48 h; how it was run: as §2

Cc1nc(NC(=S)Nc2ccccc2)sc1C(=O)NN
zone of inhibition at 1000 µg/mL (Staphylococcus aureus [1]): > 13 mm | MIC (Escherichia coli [2]; ATCC 25922, 48 h): 100 µg/mL (≈ 325 µM) | MBC (Bacillus spizizenii [3]): 200 µg/mL (≈ 651 µM) | zone of inhibition at 1000 µg/mL (Candida albicans [4]): > 13 mm | MBC (Staphylococcus aureus [5]): 100 µg/mL (≈ 325 µM) | zone of inhibition at 1000 µg/mL (Pseudomonas aeruginosa [6]): > 13 mm | growth inhibition (GI) (Aspergillus niger): inactive | MIC (Staphylococcus aureus [7]; ATCC 6538, 48 h): 50 µg/mL (≈ 163 µM) | MIC (Bacillus spizizenii [8]; ATCC 6633, 48 h): 100 µg/mL (≈ 325 µM) | zone of inhibition at 1000 µg/mL (Bacillus spizizenii [9]): > 13 mm | MBC (Escherichia coli [10]): 100 µg/mL (≈ 325 µM) | zone of inhibition at 1000 µg/mL (Escherichia coli [11]): > 13 mm

CCOC(=O)c1sc(NC(=S)Nc2ccc(C)cc2)nc1C
zone of inhibition at 1000 µg/mL (Staphylococcus aureus [1]): > 13 mm | MIC (Escherichia coli [2]; ATCC 25922, 48 h): 50 µg/mL (≈ 149 µM) | MBC (Bacillus spizizenii [3]): 100 µg/mL (≈ 298 µM) | zone of inhibition at 1000 µg/mL (Candida albicans [4]): > 13 mm | MBC (Staphylococcus aureus [5]): 50 µg/mL (≈ 149 µM) | MIC (Pseudomonas aeruginosa [12]; ATCC 27853, 48 h): 100 µg/mL (≈ 298 µM) | zone of inhibition at 1000 µg/mL (Pseudomonas aeruginosa [6]): > 13 mm | growth inhibition (GI) (Aspergillus niger): inactive | MIC (Staphylococcus aureus [7]; ATCC 6538, 48 h): 50 µg/mL (≈ 149 µM) | MBC (Pseudomonas aeruginosa [13]): 200 µg/mL (≈ 596 µM) | MIC (Bacillus spizizenii [8]; ATCC 6633, 48 h): 100 µg/mL (≈ 298 µM) | zone of inhibition at 1000 µg/mL (Bacillus spizizenii [9]): > 13 mm | MBC (Escherichia coli [10]): 100 µg/mL (≈ 298 µM) | zone of inhibition at 1000 µg/mL (Escherichia coli [11]): > 13 mm

Cc1nc(NC(=S)NC2CCCCC2)sc1C(=O)NN
zone of inhibition at 1000 µg/mL (Staphylococcus aureus [1]): > 13 mm | MIC (Escherichia coli [2]; ATCC 25922, 48 h): 50 µg/mL (≈ 160 µM) | MBC (Bacillus spizizenii [3]): 100 µg/mL (≈ 319 µM) | zone of inhibition at 1000 µg/mL (Candida albicans [4]): > 13 mm | MBC (Staphylococcus aureus [5]): 100 µg/mL (≈ 319 µM) | MIC (Pseudomonas aeruginosa [12]; ATCC 27853, 48 h): 100 µg/mL (≈ 319 µM) | zone of inhibition at 1000 µg/mL (Pseudomonas aeruginosa [6]): > 13 mm | growth inhibition (GI) (Aspergillus niger): inactive | MIC (Staphylococcus aureus [7]; ATCC 6538, 48 h): 100 µg/mL (≈ 319 µM) | MBC (Pseudomonas aeruginosa [13]): 200 µg/mL (≈ 638 µM) | MIC (Bacillus spizizenii [8]; ATCC 6633, 48 h): 100 µg/mL (≈ 319 µM) | zone of inhibition at 1000 µg/mL (Bacillus spizizenii [9]): > 13 mm | MBC (Escherichia coli [10]): 100 µg/mL (≈ 319 µM) | zone of inhibition at 1000 µg/mL (Escherichia coli [11]): > 13 mm

Clc1ccccc1C(c1ccccc1)(c1ccccc1)n1ccnc1 [CLOTRIMAZOLE]
MIC (Candida albicans [14]): 6.25 µg/mL (≈ 18.1 µM)

GENTAMICIN
MIC (Escherichia coli [2]): 3.12 µg/mL | MIC (Pseudomonas aeruginosa [12]): 12.5 µg/mL | MIC (Staphylococcus aureus [7]): 3.12 µg/mL | MIC (Bacillus spizizenii [8]): 12.5 µg/mL

CCOC(=O)c1sc(/N=C/c2ccco2)nc1C
zone of inhibition at 1000 µg/mL (Staphylococcus aureus [1]): > 13 mm | MIC (Escherichia coli [2]; ATCC 25922, 48 h): 25 µg/mL (≈ 94.6 µM) | MBC (Bacillus spizizenii [3]): 200 µg/mL (≈ 757 µM) | zone of inhibition at 1000 µg/mL (Candida albicans [4]): > 13 mm | MBC (Staphylococcus aureus [5]): 100 µg/mL (≈ 378 µM) | zone of inhibition at 1000 µg/mL (Pseudomonas aeruginosa [6]): > 13 mm | growth inhibition (GI) (Aspergillus niger): inactive | MIC (Staphylococcus aureus [7]; ATCC 6538, 48 h): 50 µg/mL (≈ 189 µM) | MIC (Bacillus spizizenii [8]; ATCC 6633, 48 h): 100 µg/mL (≈ 378 µM) | zone of inhibition at 1000 µg/mL (Bacillus spizizenii [9]): > 13 mm | MBC (Escherichia coli [10]): 50 µg/mL (≈ 189 µM) | zone of inhibition at 1000 µg/mL (Escherichia coli [11]): > 13 mm

CCOC(=O)c1sc(/N=C/c2cccs2)nc1C
zone of inhibition at 1000 µg/mL (Staphylococcus aureus [1]): > 13 mm | MIC (Escherichia coli [2]; ATCC 25922, 48 h): 50 µg/mL (≈ 178 µM) | MBC (Bacillus spizizenii [3]): 200 µg/mL (≈ 713 µM) | zone of inhibition at 1000 µg/mL (Candida albicans [4]): > 13 mm | MBC (Staphylococcus aureus [5]): 200 µg/mL (≈ 713 µM) | zone of inhibition at 1000 µg/mL (Pseudomonas aeruginosa [6]): > 13 mm | growth inhibition (GI) (Aspergillus niger): inactive | MIC (Staphylococcus aureus [7]; ATCC 6538, 48 h): 100 µg/mL (≈ 357 µM) | MIC (Bacillus spizizenii [8]; ATCC 6633, 48 h): 100 µg/mL (≈ 357 µM) | zone of inhibition at 1000 µg/mL (Bacillus spizizenii [9]): > 13 mm | MBC (Escherichia coli [10]): 100 µg/mL (≈ 357 µM) | zone of inhibition at 1000 µg/mL (Escherichia coli [11]): > 13 mm

C[C@@H]1[C@H](O)[C@@H](C)/C=C/C=C/C=C/C=C/C=C/C=C/C=C/[C@H](O[C@@H]2O[C@H](C)[C@@H](O)[C@H](N)[C@@H]2O)C[C@@H]2O[C@](O)(C[C@@H](O)C[C@@H](O)[C@H](O)CC[C@@H](O)C[C@@H](O)CC(=O)O[C@H]1C)C[C@H](O)[C@H]2C(=O)O [AMPHOTERICIN B]
MIC (Candida albicans [14]): 1.56 µg/mL (≈ 1.69 µM)

CCOC(=O)c1sc(NC=O)nc1C
zone of inhibition at 1000 µg/mL (Staphylococcus aureus [1]): > 13 mm | MBC (Bacillus spizizenii [3]): 200 µg/mL (≈ 934 µM) | zone of inhibition at 1000 µg/mL (Candida albicans [4]): > 13 mm | MBC (Staphylococcus aureus [5]): 200 µg/mL (≈ 934 µM) | zone of inhibition at 1000 µg/mL (Pseudomonas aeruginosa [6]): > 13 mm | growth inhibition (GI) (Aspergillus niger): inactive | MIC (Staphylococcus aureus [7]; ATCC 6538, 48 h): 100 µg/mL (≈ 467 µM) | MIC (Bacillus spizizenii [8]; ATCC 6633, 48 h): 100 µg/mL (≈ 467 µM) | zone of inhibition at 1000 µg/mL (Bacillus spizizenii [9]): > 13 mm | zone of inhibition at 1000 µg/mL (Escherichia coli [11]): > 13 mm

CC1(C)S[C@@H]2[C@H](NC(=O)[C@H](N)c3ccccc3)C(=O)N2[C@H]1C(=O)O.O.O.O [AMPICILLIN TRIHYDRATE]
MIC (Escherichia coli [2]; ATCC 25922, 48 h): 6.25 µg/mL | MIC (Pseudomonas aeruginosa [12]; ATCC 27853, 48 h): 12.5 µg/mL | MIC (Staphylococcus aureus [7]; ATCC 6538, 48 h): 6.25 µg/mL | MIC (Bacillus spizizenii [8]; ATCC 6633, 48 h): 12.5 µg/mL

CCOC(=O)c1sc(NC(=S)NC2CCCCC2)nc1C
zone of inhibition at 1000 µg/mL (Staphylococcus aureus [1]): > 13 mm | MIC (Escherichia coli [2]; ATCC 25922, 48 h): 50 µg/mL (≈ 153 µM) | MBC (Bacillus spizizenii [3]): 200 µg/mL (≈ 611 µM) | zone of inhibition at 1000 µg/mL (Candida albicans [4]): > 13 mm | MBC (Staphylococcus aureus [5]): 100 µg/mL (≈ 305 µM) | zone of inhibition at 1000 µg/mL (Pseudomonas aeruginosa [6]): > 13 mm | growth inhibition (GI) (Aspergillus niger): inactive | MIC (Staphylococcus aureus [7]; ATCC 6538, 48 h): 50 µg/mL (≈ 153 µM) | MIC (Bacillus spizizenii [8]; ATCC 6633, 48 h): 100 µg/mL (≈ 305 µM) | zone of inhibition at 1000 µg/mL (Bacillus spizizenii [9]): > 13 mm | MBC (Escherichia coli [10]): 100 µg/mL (≈ 305 µM) | zone of inhibition at 1000 µg/mL (Escherichia coli [11]): > 13 mm
